Data: ChEMBL document CHEMBL1124180, “Asymmetric synthesis and properties of the enantiomers of the antibacterial agent 7-(3-aminopyrrolidin-1-yl)-1-(2,4-difluorophenyl)-1,4-dihydro-6- fluoro-4-oxo-1,8-naphthyridine-3-carboxylic acid hydrochloride” (J Med Chem, 1988)
Converted amounts (≈) assume the structure as drawn.

How the values were obtained:
[1] = Solubility in aqueous media Ringer's buffer,pH7.4; format: physicochemical; conditions: pH 7.4
[2] = Solubility in aqueous media urine, pH 5.1; format: physicochemical; conditions: read-out: S
[3] = Solubility in aqueous media urine, pH 5.7; format: physicochemical; conditions: read-out: S
[4] = Solubility in aqueous media urine, pH 6.3; format: physicochemical; conditions: read-out: S
[5] = Solubility in aqueous media urine, pH 7.0; format: physicochemical; conditions: read-out: S
[6] = Solubility in aqueous media 0.15 N phosphate, pH 5.6; format: physicochemical; conditions: read-out: S
[7] = Solubility in aqueous media 0.15Nacetate, pH 6.1; format: physicochemical; conditions: 0.15 N acetate, read-out: S
[8] = Solubility in aqueous media 0.1 N chloride, pH 6.5; format: physicochemical; conditions: read-out: S
[9] = system: Acinetobacter sp.; assay: In vitro activity against Acinetobacter sp.(CMX 669).; format: functional
Outline: (§1)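 MIC determined by agar dilution on brain-heart infusion agar under aerobic conditions.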

[10] = system: Enterococcus faecium; assay: In vitro activity against Enterococcus faecium (ATCC 8043).; format: functional; outline: as §1
[11] = system: Escherichia coli; assay: In vitro activity against Escherichia coli (DC-2); format: functional
Outline: (§2)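 MIC for aerobic bacteria, measured on brain-heart infusion agar.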

[12] = system: Escherichia coli; assay: In vitro activity against Escherichia coli (H560); format: functional; outline: as §2
[13] = system: Escherichia coli; assay: In vitro activity against Escherichia coli (KNK437); format: functional; outline: as §2
[14] = system: Escherichia coli; assay: In vitro activity against Escherichia coli (SS).; format: functional; outline: as §2
[15] = system: Escherichia coli; assay: In vitro activity against Escherichia coli Juhl; format: functional; outline: as §2
[16] = system: Klebsiella aerogenes; assay: In vitro activity againsT Enterobacter aerogenes (ATCC 13048).; format: functional; outline: as §1
[17] = system: Klebsiella pneumoniae; assay: In vitro activity against Klebsiella pneumoniae (ATCC 8045).; format: functional; outline: as §1
[18] = system: Micrococcus luteus; assay: In vitro activity against Micrococcus luteus (ATCC 4698); format: functional; outline: as §1
[19] = system: Micrococcus luteus; assay: In vitro activity against Micrococcus luteus (ATCC 9341); format: functional; outline: as §1
[20] = system: Mus musculus; assay: In vivo activity against Escherichia coli Juhl(100X LD50), when administered po( each compound tested at 3 doses with 10 animals); format: functional
Outline: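 Mice were challenged intraperitoneally with the organism. The compound was given orally as a total dose split into equal portions at 1 and 5 h post-infection. Three doses were used, with 10 animals per dose.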

[21] = system: Mus musculus; assay: In vivo activity against Escherichia coli Juhl(100X LD50), when administered sc( each compound tested at 3 doses with 10 animals); format: functional
Outline: (§3)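 Mice were challenged intraperitoneally with the organism. The compound was given subcutaneously as a total dose split into equal portions at 1 and 5 h post-infection. Three doses were used, with 10 animals per dose.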

[22] = system: Mus musculus; assay: In vivo activity against Pseudomonas aeruginosa A5007 (100X LD50), administered sc ( each compound tested at 3 doses with 10 animals); format: functional; outline: as §3
[23] = system: Mus musculus; assay: In vivo activity against Pseudomonas aeruginosa A5007 (100X LD50), administered sc( each compound tested at 3 doses with 10 animals); format: functional; outline: as §3
[24] = system: Providencia stuartii; assay: In vitro activity against Providencia stuartii (CMX 640); format: functional; outline: as §1
[25] = system: Pseudomonas aeruginosa; assay: In vitro activity against Pseudomonas aeruginosa (A5007).; format: functional; outline: as §1
[26] = system: Pseudomonas aeruginosa; assay: In vitro activity against Pseudomonas aeruginosa (BMH10); format: functional; outline: as §1
[27] = system: Pseudomonas aeruginosa; assay: In vitro activity against Pseudomonas aeruginosa (K799/WT).; format: functional; outline: as §1
[28] = system: Staphylococcus aureus; assay: In vitro activity against Staphylococcus aureus(45); format: functional; outline: as §1
[29] = system: Staphylococcus aureus; assay: In vitro activity against Staphylococcus aureus (A5177); format: functional; outline: as §1
[30] = system: Staphylococcus aureus; assay: In vitro activity against Staphylococcus aureus(ATCC 6538P); format: functional; outline: as §1
[31] = system: Staphylococcus aureus; assay: In vitro activity against Staphylococcus aureus(CMX 503A); format: functional; outline: as §1
[32] = system: Staphylococcus aureus; assay: In vitro activity against Staphylococcus aureus(CMX 553); format: functional; outline: as §1
[33] = system: Staphylococcus aureus; assay: In vitro activity against Staphylococcus aureus(CMX 686B); format: functional; outline: as §1
[34] = system: Staphylococcus epidermidis; assay: In vitro activity against Staphylococcus epidermidis (3519); format: functional; outline: as §1
[35] = system: Streptococcus agalactiae; assay: In vitro activity against Streptococcus agalactiae (CMX 508).; format: functional; outline: as §1
[36] = system: Staphylococcus aureus; assay: In vitro activity against Staphylococcus aureus(45 RAR2); format: functional; outline: as §1
[37] = system: Streptococcus equinus; assay: In vitro activity against Streptococcus bovis (A5169).; format: functional; outline: as §1
[38] = system: Streptococcus pyogenes; assay: In vitro activity against Streptococcus pyogenes (2548 INDUC).; format: functional; outline: as §1
[39] = system: Streptococcus pyogenes; assay: In vitro activity against Streptococcus pyogenes(930 CONST).; format: functional; outline: as §1
[40] = system: Streptococcus pyogenes; assay: In vitro activity against Streptococcus pyogenes (EES61); format: functional; outline: as §1
[41] = Solubility in aqueous media 0.15 N sulfate, pH 5.4; format: physicochemical; conditions: read-out: S
[42] = system: Burkholderia cepacia; assay: In vitro activity against Pseudomonas cepacia (296I); format: functional; outline: as §1
[43] = system: Prevotella bivia; assay: In vitro activity against Bacteroides bivius(B 6140); format: functional
Outline: (§4)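 MIC determined under anaerobic conditions on Wilkins-Chalgren agar.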

[44] = system: Prevotella disiens; assay: In vitro activity against Bacteroides disiens (ATCC 29426); format: functional; outline: as §4
[45] = system: Phocaeicola vulgatus; assay: In vitro activity against Bacteroides vulgatus(792); format: functional; outline: as §4
[46] = system: Phocaeicola vulgatus; assay: In vitro activity against Bacteroides vulgatus(SFBC 2375); format: functional; outline: as §4
[47] = system: Bacteroides fragilis; assay: In vitro activity against Bacteroides fragilis (105AT25285); format: functional; outline: as §4
[48] = system: Bacteroides fragilis; assay: In vitro activity against Bacteroides fragilis (784); format: functional; outline: as §4
[49] = system: Bacteroides fragilis; assay: In vitro activity against Bacteroides fragilis (SFM2906A); format: functional; outline: as §4
[50] = system: Bacteroides fragilis; assay: In vitro activity against Bacteroides fragilis (SFM2975-7); format: functional; outline: as §4
[51] = system: Bacteroides fragilis; assay: In vitro activity against Bacteroides fragilis (UC-2); format: functional; outline: as §4
[52] = system: Hoylesella loescheii; assay: In vitro activity against Bacteroides loescheii (ATCC 15930).; format: functional; outline: as §4
[53] = system: Bacteroides thetaiotaomicron; assay: In vitro activity against Bacteroides thetaiotaomicron (SFM2975-2); format: functional; outline: as §4
[54] = system: Bacteroides thetaiotaomicron; assay: In vitro activity against Bacteroides thetaiotaomicron (106); format: functional; outline: as §4
[55] = system: Bacteroides thetaiotaomicron; assay: In vitro activity against thetaiotaomicron (ATCC 29741); format: functional
Outline: (§5)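 Anaerobic MICs measured by agar dilution on Wilkins-Chalgren agar.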

[56] = system: Clostridioides difficile; assay: In vitro activity against Clostridium difficile (ATCC 9689); format: functional
[57] = system: Clostridium perfringens; assay: In vitro activity against Clostridium perfringens (104AT13124); format: functional
[58] = system: Clostridium perfringens; assay: In vitro activity against Clostridium perfringens (SFBC 2026); format: functional
[59] = system: Clostridioides difficile; assay: In vitro activity against Clostridium difficile (ATCC 17857); format: functional
[60] = system: Thomasclavelia ramosa; assay: In vitro activity against Clostridium ramosum (7); format: functional; outline: as §4
[61] = system: Fusobacterium nucleatum; assay: In vitro activity against Fusobacterium nucleatum (ATCC 25586); format: functional; outline: as §4
[62] = system: Parvimonas micra; assay: In vitro activity against Peptostreptococcus micros (ATCC 33270).; format: functional; outline: as §4
[63] = system: Peptoniphilus asaccharolyticus; assay: In vitro activity against Peptococcus asaccharolyticus (ATCC 14963).; format: functional; outline: as §4
[64] = system: Finegoldia magna; assay: In vitro activity against Peptococcus magnus (ATCC 29328); format: functional; outline: as §4
[65] = system: Peptostreptococcus; assay: In vitro activity against Peptostreptococcus sp.(TB-11); format: functional
Outline: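 MIC for anaerobic bacteria, measured on Wilkins-Chalgren agar.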

[66] = system: Veillonella parvula; assay: In vitro activity against Veillonella parvula (ATCC 10790); format: functional; outline: as §5
[67] = system: Prevotella melaninogenica; assay: In vitro activity against Bacteroides melaninogenicus (ATCC 25845).; format: functional; outline: as §4
[68] = system: Bacteroides thetaiotaomicron; assay: In vitro activity against Bacteroides thetaiotaomicron (ATCC 29742); format: functional; outline: as §4

With `Cl.NC1CCN(c2nc3c(cc2F)c(=O)c(C(=O)O)cn3-c2ccc(F)cc2F)C1` (stereo not drawn) the solubility [1] was 8 µg/mL, the solubility [2] was 23.5 µg/mL and the solubility [3] was 16.3 µg/mL. For the same molecule, the solubility [4] was 12.7 µg/mL, the solubility [5] was 12.2 µg/mL and the solubility [6] was 1.8 µg/mL. It also gave a solubility [7] of 1.7 µg/mL, a solubility [8] of 1.2 µg/mL and an MIC [9] of 0.05 µg/mL. The MIC [10] was 0.2 µg/mL, the MIC [11] was 0.2 µg/mL and the MIC [12] was 0.02 µg/mL. The MIC [13] was 0.02 µg/mL, the MIC [14] was 0.01 µg/mL and the MIC [15] was 0.02 µg/mL. It also gave an MIC [16] of 0.1 µg/mL, an MIC [17] of 0.02 µg/mL and an MIC [18] of 0.78 µg/mL. The MIC [19] was 1.56 µg/mL, the ED50 [20] was 1.2 mg/kg and the ED50 [21] was 0.2 mg/kg. It also gave an ED50 [22] of 0.4 mg/kg, an ED50 [23] greater than 25 mg/kg and an MIC [24] of 1.56 µg/mL. The MIC [25] was 0.2 µg/mL, the MIC [26] was 0.1 µg/mL and the MIC [27] was 0.1 µg/mL. For the same molecule, the MIC [28] was 0.1 µg/mL, the MIC [29] was 0.05 µg/mL and the MIC [30] was 0.02 µg/mL. The MIC [31] was 0.05 µg/mL, the MIC [32] was 0.05 µg/mL and the MIC [33] was 0.05 µg/mL. The MIC [34] was 0.05 µg/mL, the MIC [35] was 0.39 µg/mL and the MIC [36] was 0.1 µg/mL. The MIC [37] was 0.2 µg/mL, the MIC [38] was 0.2 µg/mL and the MIC [39] was 0.2 µg/mL. It also gave an MIC [40] of 0.2 µg/mL, a solubility [41] of 6.5 µg/mL and an MIC [42] of 6.2 µg/mL.

`CCC[C@@H]1C[C@@H](C(=O)N[C@@H]([C@H]2O[C@H](SC)[C@H](O)[C@@H](O)[C@H]2O)[C@H](C)Cl)N(C)C1` [CLINDAMYCIN] gave an MIC [43] of less than 0.015 µg/mL, an MIC [44] of less than 0.015 µg/mL and an MIC [45] of less than 0.015 µg/mL. For the same molecule, the MIC [46] was less than 0.015 µg/mL, the MIC [47] was 2 µg/mL (≈ 4.71 µM) and the MIC [48] was 1 µg/mL (≈ 2.35 µM). It also gave an MIC [49] of 0.5 µg/mL (≈ 1.18 µM), an MIC [50] of 2 µg/mL (≈ 4.71 µM) and an MIC [51] of 0.5 µg/mL (≈ 1.18 µM). The MIC [52] was 0.5 µg/mL (≈ 1.18 µM), the MIC [53] was 0.5 µg/mL (≈ 1.18 µM) and the MIC [54] was 4 µg/mL (≈ 9.41 µM). It also gave an MIC [55] of 8 µg/mL (≈ 18.8 µM), an MIC [56] of 4 µg/mL (≈ 9.41 µM) and an MIC [57] of 0.03 µg/mL (≈ 0.0706 µM). It also gave an MIC [58] of 0.25 µg/mL (≈ 0.588 µM), an MIC [59] of 8 µg/mL (≈ 18.8 µM) and an MIC [60] of 1 µg/mL (≈ 2.35 µM). The MIC [61] was 0.25 µg/mL (≈ 0.588 µM), the MIC [62] was 0.06 µg/mL (≈ 0.141 µM) and the MIC [63] was 0.06 µg/mL (≈ 0.141 µM). The MIC [64] was 1 µg/mL (≈ 2.35 µM), the MIC [65] was 0.06 µg/mL (≈ 0.141 µM) and the MIC [66] was 0.06 µg/mL (≈ 0.141 µM). For the same molecule, the MIC [67] was 0.03 µg/mL (≈ 0.0706 µM) and the MIC [68] was 4 µg/mL (≈ 9.41 µM).
